Laboratory results: ChEMBL document CHEMBL1140290, “Synthesis and evaluation of (17alpha,20Z)-21-(4-substituted-phenyl)-19-norpregna-1,3,5(10),20-tetraene-3,17beta-diols as ligands for the estrogen receptor-alpha hormone binding domain: comparison with 20E-isomers” (J Med Chem, 2005)

What was measured:
[1] = target: T1, Estrogen receptor (Homo sapiens) (UniProt P03372); assay: Relative binding affinity of E isomers to human ERalpha-HBD at 4C compared to [3H]-estradiol
T1 sequence (whole entry): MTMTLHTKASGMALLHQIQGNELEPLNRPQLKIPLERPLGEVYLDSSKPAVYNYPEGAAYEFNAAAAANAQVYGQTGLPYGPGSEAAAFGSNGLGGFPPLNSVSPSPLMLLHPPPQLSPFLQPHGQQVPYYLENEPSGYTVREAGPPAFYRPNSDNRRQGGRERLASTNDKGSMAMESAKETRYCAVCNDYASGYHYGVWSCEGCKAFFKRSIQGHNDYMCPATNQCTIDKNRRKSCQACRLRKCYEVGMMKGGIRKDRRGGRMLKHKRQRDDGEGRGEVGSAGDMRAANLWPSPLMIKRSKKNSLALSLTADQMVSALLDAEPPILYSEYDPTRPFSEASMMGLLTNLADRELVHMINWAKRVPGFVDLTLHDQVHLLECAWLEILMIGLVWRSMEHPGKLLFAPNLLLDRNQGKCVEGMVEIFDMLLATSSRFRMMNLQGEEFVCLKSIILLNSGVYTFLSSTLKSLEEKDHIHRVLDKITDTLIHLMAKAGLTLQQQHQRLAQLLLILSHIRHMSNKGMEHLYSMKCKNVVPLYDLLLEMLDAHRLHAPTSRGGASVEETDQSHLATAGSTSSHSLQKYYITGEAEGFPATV

[2] = target: T1, Estrogen receptor (Homo sapiens); assay: Relative binding affinity of Z isomers to human ERalpha-HBD at 25 degree C compared to [3H]estradiol
Procedure, shortened: (§1)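 ERα-HBD (33 kDa) expressed in BL21 cells, induced with 0.6 mM IPTG for 3 h at room temperature. Lysed by sonication in Tris/NaCl/EDTA/DTT/1 M urea buffer, pH 7.4, clarified at 30000g, and diluted to 50 nM ER. […] Bound and free separated with dextran-coated charcoal. RBA = 100×[E]/[C], from 50% inhibition on a best-fit curve.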

[3] = target: T1, Estrogen receptor (Homo sapiens); assay: Relative binding affinity of E isomers to human ERalpha-HBD at 25 degree C compared to [3H]estradiol
[4] = target: T1, Estrogen receptor (Homo sapiens); assay: Relative binding affinity of Z isomers to human ERalpha-HBD at 4C compared to [3H]estradiol; procedure, shortened: as §1
[5] = target: T2, Estrogen receptor (Rattus norvegicus) (UniProt P06211+Q62986); assay: Effective dose of Z-isomer in rat uterotrophic growth assay compared to 10 nmol estradiol; assay type: functional
[6] = target: T2, Estrogen receptor (Rattus norvegicus); assay: Effective dose of E-isomer in rat uterotrophic growth assay compared to 10 nmol estradiol; assay type: functional

Row | RBA [1] | RBA [2] | RBA [3] | RBA [4] | ED50 [5] | ED50 [6] | Structure (SMILES)
1 | 16% | 66% | 9% | 57% |  |  | C[C@]12CC[C@@H]3c4ccc(O)cc4CC[C@H]3[C@@H]1CC[C@@]2(O)/C=C\c1ccccc1
2 | 53% | 29% | 60% | 22% |  |  | CC(=O)c1ccc(/C=C\[C@]2(O)CC[C@H]3[C@@H]4CCc5cc(O)ccc5[C@H]4CC[C@@]32C)cc1
3 | 21% | 25% | 25% | 12% |  |  | C[C@]12CC[C@@H]3c4ccc(O)cc4CC[C@H]3[C@@H]1CC[C@@]2(O)/C=C\c1ccc(O)cc1
4 | 5% | 9% | 8% | 5% | 1.1 nmol | 10.6 nmol | C[C@]12CC[C@@H]3c4ccc(O)cc4CC[C@H]3[C@@H]1CC[C@@]2(O)/C=C\c1ccc(C(F)(F)F)cc1
5 | 10% | 9% | 18% | 10% | 4.2 nmol | 5.5 nmol | Cc1ccc(/C=C\[C@]2(O)CC[C@H]3[C@@H]4CCc5cc(O)ccc5[C@H]4CC[C@@]32C)cc1

Second part, the compound before the results:

Row | Structure (SMILES) | RBA [1] | RBA [2] | RBA [3] | RBA [4] | ED50 [5] | ED50 [6]
6 | C[C@]12CC[C@@H]3c4ccc(O)cc4CC[C@H]3[C@@H]1CC[C@@]2(O)/C=C\c1ccc(N)cc1 |  | 26% |  | 22% |  | 
7 | COc1ccc(/C=C\[C@]2(O)CC[C@H]3[C@@H]4CCc5cc(O)ccc5[C@H]4CC[C@@]32C)cc1 | 36% | 39% | 32% | 20% |  | 
8 | C[C@]12CC[C@@H]3c4ccc(O)cc4CC[C@H]3[C@@H]1CC[C@@]2(O)/C=C\c1ccc(C#N)cc1 | 9% | 12% | 27% | 20% |  | 
9 | C[C@]12CC[C@@H]3c4ccc(O)cc4CC[C@H]3[C@@H]1CC[C@@]2(O)/C=C\c1ccc(F)cc1 | 24% | 44% | 22% | 43% | 2.3 nmol | 72 nmol
